According to ChEMBL document CHEMBL2157904, “Identification of a novel Smoothened antagonist that potently suppresses Hedgehog signaling” (Bioorg Med Chem, 2012):
Activity calls are given as the source filed them. The calls are words filed in the database; no cut-off is given here.

Columns and labels:
[1] = Antiproliferative activity against Shh-stimulated C57BL/6 mouse granule cell precursor after 48 hrs by [3H]thymidine incorporation assay; format: functional
Outline: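 Primary cerebellar granule cell precursors taken from 7-day postnatal C57BL/6 mice. Treated 48 h with Shh plus compound at increasing concentrations, then [3H]-thymidine added for 16 h and incorporation measured. Curve-fit IC50, mean ± SEM, n = 3.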

U2OS = assay: Antagonist activity at chimeric Smo 633 mutant expressed in U2OS cells coexpressing beta arrestin2-GFP assessed as inhibition of intracellular beta arrestin2-GFP aggregate formation at 5 uM after 6 hrs by confocal microscopy; format: functional, cell-based; settings: Homo sapiens
Outline: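 Cells exposed to compound at 5 µM for 6 hours. Confocal imaging scored loss of intracellular βarr2-GFP vesicular aggregates.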

[2] = target: Vasopressin V2 receptor (Homo sapiens) (UniProt P30518); assay: Antagonist activity at V2R expressed in U2OS cells coexpressing beta arrestin2-GFP assessed as inhibition of D-arginine vasopressin-induced intracellular beta arrestin2-GFP aggregate formation at 5 uM preincubated for 1 hr before agonist treatment measured after 6 hrs of agonist treatment by confocal microscopy; format: functional, cell-based
Mus musculus = assay: Inhibition of hair regrowth in eight week old C57BL/6 mouse at 0.5 mM topically administered daily on shaved and Nair depilated surface for 2 weeks; format: functional, organism-based
Outline: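 Female C57BL/6 mice aged eight weeks, in telogen, with dorsal skin shaved and then depilated with Nair for 2 min and rinsed. Compound at 0.5 mM in 95% acetone/5% DMSO, 30 µl applied topically to the depilated area daily for two weeks. Vehicle-treated controls. Brief 3% isoflurane anaesthesia during procedures.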

Protein smoothened = Protein smoothened (Mus musculus, UniProt P56726); assay: Antagonist activity at Smo in mouse Shh-Light 2 cells assessed as inhibition of Shh-induced Gli1-reporter activity after 2 days by dual-luciferase reporter gene method; format: functional, cell-based, Shh Light II
Outline: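 Shh-LIGHT2 cells (clonal NIH3T3 line with stably integrated Gli-dependent firefly luciferase and constitutive Renilla luciferase) stimulated with purified Sonic Hedgehog at 50 ng/mL, with compound at increasing concentrations. Dual-luciferase read-out. Mean ± SEM.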

Vasopressin V2 receptor (Homo sapiens), sequence (P30518 whole entry): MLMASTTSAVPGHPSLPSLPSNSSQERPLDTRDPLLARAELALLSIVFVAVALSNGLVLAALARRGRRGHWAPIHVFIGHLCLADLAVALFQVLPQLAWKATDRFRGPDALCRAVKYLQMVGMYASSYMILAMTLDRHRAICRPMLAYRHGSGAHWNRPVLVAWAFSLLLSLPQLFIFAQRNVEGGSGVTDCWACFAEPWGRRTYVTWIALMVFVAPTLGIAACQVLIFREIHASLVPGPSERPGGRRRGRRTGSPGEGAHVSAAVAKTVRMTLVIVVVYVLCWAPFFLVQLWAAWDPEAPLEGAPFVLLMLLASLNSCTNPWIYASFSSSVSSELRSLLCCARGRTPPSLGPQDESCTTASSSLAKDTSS
Protein smoothened, sequence (P56726 whole entry): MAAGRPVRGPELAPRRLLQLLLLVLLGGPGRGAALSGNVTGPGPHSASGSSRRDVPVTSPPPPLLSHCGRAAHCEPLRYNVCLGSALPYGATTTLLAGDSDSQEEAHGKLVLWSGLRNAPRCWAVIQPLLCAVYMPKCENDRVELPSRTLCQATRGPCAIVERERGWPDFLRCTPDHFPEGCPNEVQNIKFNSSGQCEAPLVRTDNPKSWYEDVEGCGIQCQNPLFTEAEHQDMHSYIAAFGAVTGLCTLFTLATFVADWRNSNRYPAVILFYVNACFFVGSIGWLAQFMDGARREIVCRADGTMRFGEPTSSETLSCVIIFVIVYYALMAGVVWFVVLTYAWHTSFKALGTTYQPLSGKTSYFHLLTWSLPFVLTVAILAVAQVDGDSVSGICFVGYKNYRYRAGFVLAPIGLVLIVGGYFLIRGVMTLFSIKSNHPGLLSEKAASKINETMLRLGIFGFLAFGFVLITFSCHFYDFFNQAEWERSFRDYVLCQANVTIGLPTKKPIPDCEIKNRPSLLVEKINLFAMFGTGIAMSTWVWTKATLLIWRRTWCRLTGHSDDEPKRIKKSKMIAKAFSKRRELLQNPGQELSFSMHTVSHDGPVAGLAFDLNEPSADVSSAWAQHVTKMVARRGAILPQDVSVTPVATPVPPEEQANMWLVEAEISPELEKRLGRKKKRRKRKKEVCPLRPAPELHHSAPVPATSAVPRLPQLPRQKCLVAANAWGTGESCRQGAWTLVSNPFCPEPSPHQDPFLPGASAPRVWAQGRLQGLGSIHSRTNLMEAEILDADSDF

Row | IC50 (Protein smoothened) [nM] | Compound | IC50 [1] [nM] | inhibition (U2OS) | inhibition [2] | inhibition (Mus musculus)
1 |  | CS(=O)(=O)c1ccc(C(=O)Nc2ccc(Cl)c(-c3ccccn3)c2)c(Cl)c1 [VISMODEGIB] | 16.4 |  |  | 
2 |  | CC1=C2C[C@H]3[C@@H](CC=C4C[C@@H](O)CC[C@@]43C)[C@@H]2CC[C@]12O[C@@H]1C[C@H](C)CN[C@H]1[C@H]2C [CYCLOPAMINE] | 414 | Active | inactive | 
3 |  | CCN(C)Cc1ccc(N2CCC(NC(=O)c3cccc(-c4cccnc4)c3)CC2)nc1 |  | Active |  | 
4 | 2.6 | O=C(NC1CCN(Cc2ccc(N3CCC(NC(=O)c4cccc(-c5cccnc5)c4)CC3)nc2)CC1)c1cccc(-c2cccnc2)c1 | 16.6 |  | inactive | Active
